The record followed here is ChEMBL document CHEMBL5038647, “Elastase Inhibitor Cyclotheonellazole A: Total Synthesis and In Vivo Biological Evaluation for Acute Lung Injury” (J Med Chem, 2022).

Several values for one entry are separate records, joined by “and”; a condition that tells them apart may be missing. Equal entries are not always repeated. Activity calls are given as the source filed them. The rule behind the calls is not given here. *1 amine or outer side, *2 acyl side, *3 side chain or, on linkers, in order; H or OH if unused. Where a SMILES comes first, the peptide text is derived from it. Bridges are numbered along the chain shown (N, C = ends). [ ]: non-standard residue; d: D form. The star is where a group is joined. X2 = O=C(/C=C/c1csc([C@H](Cc2ccc(O)cc2)N[*:1])n1)[*:2]; X1 = CC[C@H](C)[C@H](N[*:1])C(=O)C(=O)[*:2]; X3 = CC[C@H](C)[C@H](N[*:1])C(O)C(=O)[*:2]; Benzoyl(4-OH) = O=C(c1ccc(O)cc1)*; Cya = N[C@@H](CS(=O)(=O)O)C(=O)O; MeOSuc = COC(=O)CCC(=O)*; Nva = CCC[C@H](N)C(=O)O; Dap = NC[C@H](N)C(=O)O; CH2Cl = ClC*

In data set [1] the test system is Mus musculus. Briefly: Antiinflammatory activity against bleomycin-induced acute lung injury C57BL/6 mouse model assessed as reduction in lung edema by measuring reduction in lung wet/dry ratio at 30 mg/kg, ip administered for upto 5 days relative to control. Format: functional, organism-based. The following applies: time day <=5. Summed up: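 Same BLM model: C57BL/6J males, intratracheal BLM 4 mg/kg, then 30 mg/kg ip daily up to 5 days in 10% DMSO/90% saline, sacrifice day 6, n = 8 per group. Left lungs were weighed immediately, dried at 78 °C for 48 h to stable weight and reweighed to give the wet/dry ratio. Dead animals were excluded.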

Data set [2] is described as follows: Inhibition of porcine pancreatic elastase incubated for 40 mins in presence of DQ elastin substrate by fluorescence multiwell plate reader. More on the design: species or system Sus scrofa. A digest of the protocol: (§1)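 Fluorescence elastase assay with DQ elastin substrate at 25 μg/mL and either porcine pancreatic elastase at 0.4 U/mL or human neutrophil elastase at 0.2 U/mL. Enzyme, substrate and increasing inhibitor concentrations were incubated 40 min at rt in the dark, then read at ex 485/em 535 nm. Each experiment was run three times; paired Student's t test against controls.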

The test system of data set [3] is Mus musculus. In words: Antiinflammatory activity against bleomycin-induced acute lung injury C57BL/6 mouse model assessed as reduction in inflammatory cell infiltration in lung at 30 mg/kg, ip administered for upto 5 days by HE-staining based assay. The class given is functional, organism-based. The following applies: time day <=5. Summed up: (§2)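 Male C57BL/6J mice, 8 weeks old, n = 8 per group, anaesthetised with chloral hydrate. ALI was induced by intratracheal BLM 4 mg/kg in 0.1 mL saline; controls received saline. Drug was given at 30 mg/kg ip daily for up to 5 days in 10% DMSO/90% saline (vehicle alone for controls), with sacrifice on day 6. Right lungs were formalin-fixed, sectioned at 4 μm and HE-stained. A histologist scored three images per lung blind; dead animals were excluded.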

Data set [4] relates to Mus musculus. In words: Antiinflammatory activity against bleomycin-induced acute lung injury C57BL/6 mouse model assessed as reduction in pathological changes in lung at 30 mg/kg, ip administered for upto 5 days by HE-staining based assay. The class given is functional, organism-based. The following applies: time day <=5. A digest of the protocol: as §2
The nature of data set [5]: Inhibition of elastase (unknown origin). More on the design: species or system Homo sapiens. A digest of the protocol:
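EnzChek kit, DQ elastin substrate 25 μg/mL with porcine pancreatic elastase 0.4 U/mL or human neutrophil elastase 0.2 U/mL. Increasing inhibitor concentrations, 40 min at room temperature in the dark. Fluorescence read at ex 485/em 535 nm. Three repeats; paired Student's t test against controls.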

The test system of data set [6] is Mus musculus. In words: Antiinflammatory activity against bleomycin-induced acute lung injury C57BL/6 mouse model assessed as fold reduction in lung edema by measuring thickness of the alveolar deterioration at 30 mg/kg, ip administered for upto 5 days by HE-staining relative to control. Format: functional. Particulars: time day <=5. Summed up:
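Male C57BL/6J mice, 8 weeks old, n = 8/group. ALI induced by intratracheal BLM (4 mg/kg, in 0.1 mL saline) under chloral hydrate anaesthesia; sham controls got saline. Drug given ip at 30 mg/kg in 10% DMSO/90% saline daily for up to 5 days. Sacrifice on day 6; right lung formalin-fixed, 4 μm HE sections, three images per lung, blinded histologist scoring; dead animals excluded.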

Data set [7] in a line: Inhibition of elastase (unknown origin) at 1.25 uM by fluorescence microtiter plate method relative to control. The following applies: Homo sapiens. Summed up:
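Single-concentration screen: elastin substrate and elastase were incubated with test compounds at 1.25 μM in the EnzChek fluorescence elastase format (40 min, rt). Activity was read against controls, with three repeats.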

The species entered for another data set is Homo sapiens. Briefly: Inhibition of elastase (unknown origin) at 2.5 uM by fluorescence microtiter plate method relative to control. A digest of the protocol: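 Elastin substrate plus elastase incubated with a single inhibitor level (reference inhibitor MeOSu-AAPV-CMK at 2.5 μM, others at 1.25 μM). EnzChek DQ elastin fluorescence, ex 485/em 535 nm, 40 min at room temperature. Three repeats.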

A further data set deals with BEAS-2B. In words: Cytotoxicity against human BEAS-2B cells assessed as reduction in cell viability upto 100 uM incubated for 24 hrs by CCK-8 assay. The class given is toxicity, cell-based. Summed up: (§3)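 Cells (ACE2-overexpressing 293T stable line or BEAS-2B lung epithelial) were seeded at 1 × 10^4 per well and left about 12 h to adhere. They were exposed to graded compound concentrations for 24 h. CCK-8 was added and incubated 2 h at 37 °C, then OD450 read. Viability was expressed as percentage; IC50 was computed.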
(Formazan colour is commonly taken as a measure of viable cells.)

Data set [8] is described as follows: Cytotoxicity against human 293T/ACE2 cells assessed as reduction in cell viability upto 100 uM incubated for 24 hrs by CCK-8 assay. Format: toxicity, cell-based. The following applies: 293t/ace2, 24 h. A digest of the protocol: as §3
Data set [9] addresses T1, Neutrophil elastase (Homo sapiens, UniProt P08246).
T1 sequence (P08246 whole entry): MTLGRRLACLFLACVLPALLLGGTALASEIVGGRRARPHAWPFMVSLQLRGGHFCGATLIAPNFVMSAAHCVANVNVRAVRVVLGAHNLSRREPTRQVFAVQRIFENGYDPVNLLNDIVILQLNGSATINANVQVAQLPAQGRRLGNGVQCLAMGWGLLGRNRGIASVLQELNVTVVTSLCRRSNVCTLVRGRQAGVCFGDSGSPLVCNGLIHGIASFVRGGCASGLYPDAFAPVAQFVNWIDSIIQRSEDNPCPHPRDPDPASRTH
In words: Inhibition of human neutrophil elastase. A digest of the protocol:
as §1

Data set [10] deals with T1, Neutrophil elastase. In words: Inhibition of human neutrophil elastase incubated for 40 mins in presence of DQ elastin by fluorescence microtiter plate method.

The term IC50 denotes the midpoint of a concentration-inhibition curve. As to `CC(C)(C)C(=O)Oc1ccc(S(=O)(=O)Nc2ccccc2C(=O)NCC(=O)O)cc1`, the outcome in the data set on Mus musculus [1], with Mus musculus [3] and with Mus musculus [4] was Active. The half-inhibitory concentration (IC50) turned out to be 2960 nM in [2] and 44 nM in data set [5]. Also, the “fold change (FC)” value in the data set with Mus musculus [6] is on record as 1.

By inhibition is commonly meant the share of the control response that was lost under treatment. A higher inhibition goes with a strong effect. On to `CCC[C@@H]1NC(=O)[C@@H](NC(=O)[C@H](C)NC(=O)CNC(=O)c2ccc(O[Si](C)(C)C(C)(C)C)cc2)CNC(=O)[C@H](CS(=O)(=O)O)NC(=O)/C=C/c2csc(n2)[C@H](Cc2ccc(O[Si](C)(C)C(C)(C)C)cc2)NC(=O)C(=O)[C@H]([C@@H](C)CC)NC1=O`, for which the inhibition in data set [7] was 46.6%.

For the molecule `COC(=O)CCC(=O)N[C@@H](C)C(=O)N[C@@H](C)C(=O)N1CCC[C@H]1C(=O)N[C@H](C(=O)CCl)C(C)C` (MeOSuc-AAPV-CH2Cl), the inhibition in the data set listed under Homo sapiens is 23.2%.

Turning to `CCC[C@@H]1NC(=O)[C@@H](NC(=O)[C@H](C)NC(=O)CNC(=O)c2ccc(O)cc2)CNC(=O)[C@H](CS(=O)(=O)[O-])NC(=O)/C=C/c2csc(n2)[C@H](Cc2ccc(O)cc2)NC(=O)C(=O)[C@H]([C@@H](C)CC)NC1=O.[Na+]` ({Benzoyl(4-OH)}-GA[Dap][Nva][X1][X2][Cya]; lactam 3-C), the result with Mus musculus [1], in the data set on Mus musculus [3] and in the data set with Mus musculus [4] was Active. Further, the values for the half-inhibitory concentration (IC50) (in data set [2]; against Neutrophil elastase [9]; at Neutrophil elastase [10]) were 114 nM, 0.034 nM and 321 nM, respectively. In addition, the Activity result (in the data set with BEAS-2B; in data set [8]) was “Non-Toxic” each time. Besides, in the data set on Mus musculus [6], the “fold change (FC)” value was 1. Further, the inhibition in [7] was 3.6% and 3.8%.

In data set [7], `CCC[C@@H]1NC(=O)[C@@H](NC(=O)[C@H](C)NC(=O)CNC(=O)c2ccc(O)cc2)CNC(=O)[C@H](CS(=O)(=O)O)NC(=O)/C=C/c2csc(n2)[C@H](Cc2ccc(O)cc2)NC(=O)C(O)[C@H]([C@@H](C)CC)NC1=O` (some centres undefined) ({Benzoyl(4-OH)}-GA[Dap][Nva][X3][X2][Cya]; lactam 3-C) yielded an inhibition of 94%.
